# Screening results as filed in PubChem BioAssay.
# GPR7 antag – human neuropeptides B/W receptor 1 antagonism; P48145; GPR7-expressing cells, fluorescence antagonist assay; inhibition, % at 4.4 µM; hit rate 1.1% among 290,000; AID 1861; in the data active means inhibition above about 16%, passing the limit was not always enough;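 further: cells stimulated with the agonist NPW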
# CHO parental Ca – counter-screen: ATP calcium response change in parental CHO cells; parental CHO-K1, ATP-induced calcium, Fluo-8 fluorescence; inhibition, % at 5.6 µM; hit rate 0.63% among 330,000; AID 463079;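 active means inhibition above that plate's mean sample inhibition plus 3 SD, cut at about 26% in these data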
#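 Measured by: calcium-sensitive Fluo-8 fluorescence / Test system: CHO parental line / Controls: ATP-challenged DMSO wells low, unchallenged DMSO wells high / Measure: % inhibition / Compound: single nominal dose of 5.6 µM per compound / Replicates: single well per compound, no replicates / Reagent: ATP as calcium-mobilizing challenge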
# TAAR1 antag – antagonists of human TAAR1; Q96RJ0; CHO RD-HGA16 TAAR1, Fluo-8 calcium fluorescence, antagonist; inhibition, % at 3 µM; hit rate 1.5% among 360,000; AID 624466;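 active means inhibition above a per-plate cutoff, the mean inhibition of test compounds on that plate plus 3 SD, cut at about 49% in these data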
#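 System: CHO RD-HGA16 cells bearing hTAAR1. Reagent: EC80 β-phenethylamine stimulus. Schedule: seeding 17-24 h prior, 75-min 37 °C, 30-min RT dye loading. Signal: Fluo-8 intracellular calcium dye fluorescence, real-time kinetic reads. Read-out: % inhibition from peak post-agonist over basal fluorescence ratio. Benchmarks: vehicle wells and EC80 agonist wells. Replicates: n of 1.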
# OX1R antag-1 – OX1R (human) antagonism | O43613 | OX1R-expressing cells, FRET antagonist read-out | inhibition, % at 6.6 µM | hit rate 1.8% among 330,000 | AID 485270; in the data active means inhibition mostly above about 38%, no sharp cut-off; inactive means mostly below about 40%
# Target sequence (O43613 whole entry, looked up): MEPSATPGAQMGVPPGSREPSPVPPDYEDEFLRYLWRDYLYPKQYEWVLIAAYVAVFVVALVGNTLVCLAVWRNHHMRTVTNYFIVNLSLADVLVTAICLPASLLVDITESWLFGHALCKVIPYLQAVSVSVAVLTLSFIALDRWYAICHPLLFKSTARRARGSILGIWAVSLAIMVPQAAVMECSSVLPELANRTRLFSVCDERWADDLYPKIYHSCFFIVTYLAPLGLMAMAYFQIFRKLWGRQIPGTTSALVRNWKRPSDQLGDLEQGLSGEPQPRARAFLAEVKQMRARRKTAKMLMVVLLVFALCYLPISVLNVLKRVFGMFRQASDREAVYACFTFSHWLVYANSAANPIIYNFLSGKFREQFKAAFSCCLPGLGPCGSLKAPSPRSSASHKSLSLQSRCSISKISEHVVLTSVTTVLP
# OX1R antag-2 – human HCRTR1 antagonism; O43613; CHO/OX1R cells, Fluo-8 calcium fluorescence, orexin A; inhibition, % at 5 µM; hit rate 0.43% among 330,000; AID 434989;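 active means inhibition above its plate's threshold, mean inhibition of all tested compounds on the plate plus 3 SD, cut at about 37% in these data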
# TAAR1 agonist – human TAAR1 agonism; Q96RJ0; hit rate 0.99% among 360,000; activation, % at 3 µM; CHO RD-HGA16 TAAR1, Fluo-8 calcium fluorescence; vehicle wells 0%, saturating PEA agonist 100%;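 active means activation above the mean activation of all test compounds in the run plus 3 SD, cut at about 38% in these data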
#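 System: CHO-derived RD-HGA16 cells with stable Gα16 and human TAAR1 / Times: 17-24 h plating, Fluo-8 75 min 37 °C, 30 min RT / Technique: calcium-sensitive Fluo-8 signal, excitation 470-495, emission 515-575 nm / Measure: % activation relative to PEA EC100 response / Benchmarks: DMSO and PEA EC100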
# TAAR1 ag conf – confirmation of human TAAR1 agonists. shares compounds with TAAR1 agonist. CHO RD-HGA16 TAAR1, Fluo-8 calcium fluorescence; scaled: DMSO 0%, maximal phenethylamine 100%. activation, % at 3 µM. hit rate 82% among 2,400;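 active means activation above a cutoff set at the run's mean compound activation plus 3 SD, cut at about 39% in these data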
# Ga16 ag counter – counter-screen for TAAR1 agonists: nonselective agonists in parental cells. shares compounds with TAAR1 agonist. CHO-Ga16 parental, Fluo-8 calcium fluorescence; normalized to maximal ATP response, DMSO zero. activation, % at 3 µM. hit rate 50% among 2,400;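 active means activation above the run cutoff, the mean activation over all tested wells plus 3 SD, cut at about 12% in these data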
# TAAR1 desensitize – counter-screen for human TAAR1 agonists: agonists that desensitize TAAR1. inhibition, % at 3 µM. CHO RD-HGA16 hTAAR1, Fluo-8 calcium, beta-PEA response inhibition. hit rate 46% among 2,400. shares compounds with TAAR1 agonist;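 active means inhibition above the run cutoff, the mean inhibition of all test compounds plus 3 SD, cut at about 49% in these data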;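 further: beta-PEA stimulus applied at its EC80; loss of beta-PEA calcium signal after compound pretreatment read as receptor desensitization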
# Ga16 antag count – nonselective Ga16 antagonism, counter-screen; AID 651952; CHO-Ga16 ATP-induced calcium, Fluo-8 fluorescence; inhibition, % at 3 µM; shares compounds with TAAR1 agonist; hit rate 39% among 2,400;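 active means inhibition above the plate's mean compound inhibition plus 3 SD, computed per plate, cut at about 22% in these data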
# A number is an active result; n = inactive; x = no result given. This is a sample that favours compounds with a hit; in the whole collection about 4.6% have one here.
SMILES,GPR7 antag,CHO parental Ca,TAAR1 antag,OX1R antag-1,OX1R antag-2,TAAR1 agonist,TAAR1 ag conf,Ga16 ag counter,TAAR1 desensitize,Ga16 antag count
COc1cc2nc(Nc3ccc(F)cc3)nc(N)c2cc1OC,n,n,n,n,n,58.6,54.0,n,n,n
COc1cccc(-c2c(C(=O)N/N=C(\C)c3cccs3)nnn2-c2nonc2N)c1,n,n,86.9,n,n,140.3,115.0,83.9,77.9,27.6
CC1=N/C(=C\c2ccc([N+](=O)[O-])cc2)C(=O)N1c1ccc(Br)c(C)c1,n,n,n,n,n,n,x,x,x,x
Cc1ccc(SC(C)C(=O)NCCC2=CCCCC2)cc1 (centres undefined),n,n,n,n,n,n,x,x,x,x
Cc1cc(NC(=O)c2cnn3cccnc23)nn1CC(=O)Nc1cccnc1,n,n,n,n,n,n,x,x,x,x
Cc1[nH]c(=O)[nH]c(=O)c1S(=O)(=O)N1CCCC(C(=O)NCCc2ccccc2)C1 (centres undefined),n,n,n,n,n,n,x,x,x,x
CCCCCCn1c(=O)[nH]c2nc3cc(N)ccc3nc2c1=O,n,51.4,56.6,n,75.3,118.3,95.2,96.2,67.7,66.5
Cc1ccccc1C(=O)c1cccn1CC(=O)NCCCN1CCCCC1,n,n,n,n,n,n,x,x,x,x
COc1ccc(CN2C(=O)C(C)Nc3ncnc(N4CCc5ccccc5C4)c32)cc1 (centres undefined),x,x,n,x,x,53,44,n,n,n
COc1ccc2cc(C(c3nnnn3CCc3ccccc3)N3CCCC(C)C3)c(=O)[nH]c2c1 (centres undefined),n,n,n,n,n,53.9,58.5,n,n,n
COC(=O)c1cnc(Nc2nc(C(N)c3ccccc3Cl)cs2)nc1C(F)(F)F (centres undefined),x,x,n,x,x,60.3,68.3,36.0,n,28.5
O=C(N[C@H](C(=O)N1CCC[C@H]1C(=O)NCCc1ccccc1Cl)C1CCCCC1)C1CC1,x,x,n,x,x,46,73,n,78,n
COc1ccc2c(c1)c(C(=O)CN1CCc3ccccc3C1)c(C)n2C,n,n,n,n,n,69.0,86.0,n,n,n
CCOC(=O)c1nn(-c2ccccc2)c(C(=O)OCC)c1N,n,n,n,n,n,n,x,x,x,x
COc1cccc(CN2CCC(Oc3ccc(C(=O)NCc4ccccn4)cc3)CC2)c1O,n,x,n,x,x,n,x,x,x,x
CC(C)[C@H](NC(=O)N1CCn2c1nc1ccccc12)C(=O)NCc1ccccc1Cl,n,n,n,n,n,n,x,x,x,x
O=c1c2ccc([N+](=O)[O-])cc2ncn1Cc1ccccc1C(F)(F)F,n,n,n,n,n,51,n,22,n,n
CCn1c(=O)n(CC)c2cc(N3CCCC3)c(NC(=O)c3ccc(C)cc3)cc21,n,n,n,n,n,46,n,n,n,n
CCOCCCNc1ccc(N2C(=O)C3CCCCC3C2=O)cc1[N+](=O)[O-] (centres undefined),n,n,n,n,n,43.5,n,n,n,n
Cc1ccc(N2CN(CCc3ccccc3)CNC2=S)cc1,n,n,60,n,n,73,90,n,81,n
CCOc1ccc(-c2c(C(=O)N/N=C(\C)c3cccs3)nnn2-c2nonc2N)cc1,n,n,n,n,n,85.3,98.4,63.3,n,n
CC1C(=O)N2CCCc3cc(S(=O)(=O)NCCc4ccccc4)cc1c32 (centres undefined),n,n,n,n,n,52,67,n,n,n
COc1ccc2[nH]c(=O)c(CN(CCc3ccccc3)Cc3nnnn3CC3CCCO3)cc2c1 (centres undefined),n,n,72.4,n,n,84.5,87.9,n,81.3,24.9
O=C(COc1ccc2ccccc2c1)N/N=C/C1CC=CCC1 (centres undefined),n,n,n,n,n,n,x,x,x,x
O=C(Nc1ccccc1)Nc1ccccc1Br,n,n,n,n,n,n,x,x,x,x
SMILES,GPR7 antag,CHO parental Ca,TAAR1 antag,OX1R antag-1,OX1R antag-2,TAAR1 agonist,TAAR1 ag conf,Ga16 ag counter,TAAR1 desensitize,Ga16 antag count
CCOC(=O)c1cnc(SCC(=O)Nc2ccc(NC(C)=O)c(OC)c2)nc1N,n,n,n,n,n,n,x,x,x,x
O=C(Nc1ccc(Nc2ccccc2)cc1)c1ccc(Br)cc1,n,n,n,n,n,n,x,x,x,x
O=C(CSc1ccccn1)N/N=C/c1cc([N+](=O)[O-])ccc1O,n,n,n,n,n,n,x,x,x,x
O=C(Nc1ccccc1)Nc1ccncc1,n,n,53,n,n,82,97,n,86,n
CN1CCN(C2=Cc3ccc(Cl)cc3Sc3ccc(F)cc32)CC1,n,n,n,n,n,49,57,41,57,44
Cc1sc2nc(CSCC(=O)Nc3ccc(OC(F)F)cc3)[nH]c(=O)c2c1C,n,n,n,n,n,n,x,x,x,x
COc1cccc(-c2c(C(=O)N/N=C/c3ccco3)nnn2-c2nonc2N)c1,n,n,n,n,n,78,97,52,n,n
Cc1cc(C[n+]2ncsc2N)c2ncccc2c1,n,n,n,n,n,n,x,x,x,x
C[C@@H]1CN([C@H](C)CO)C(=O)CCCn2nncc2CO[C@@H]1CN(C)S(=O)(=O)c1ccccc1C#N,x,x,n,x,x,n,x,x,x,x
COC(=O)c1ccccc1NC(=S)NC(=O)c1cccc2ccccc12,n,n,n,n,n,n,x,x,x,x
CCOC(=O)c1nn(-c2ccccc2)cc1O,n,n,n,n,n,n,x,x,x,x
Cc1sc(NC(=O)c2ccc(Br)s2)c(C(N)=O)c1C,n,n,n,n,n,n,x,x,x,x
O=C(Nc1cccc(N2C(=O)C=CC2=O)c1)c1cccs1,x,n,n,n,n,57,n,19,n,22
FC(F)(F)c1cc(-c2ccco2)nc(NCCc2ccccc2)n1,n,n,n,n,n,55,83,n,n,n
O=C(N[C@H](C(=O)N1CCC[C@H]1C(=O)NCCc1ccccc1Cl)C1CCCCC1)c1ccccc1,x,x,66,x,x,64,76,n,85,n
C=CCN1CN(CCc2ccccc2)CNC1=S,n,n,n,n,n,55,81,15,n,n
